Data as given in ChEMBL document CHEMBL3525944, “Nonlinear pharmacokinetics of 5-methoxy-N,N-dimethyltryptamine in mice” (Drug Metab Dispos, 2011).

Assays:
[1] = Ratio of drug level in brain to serum in wild-type FVB/N mouse at 20 mg/kg, ip by LC-MS/MS analysis; type: ADME, organism-based; set-up: dose 20 mg/kg, route intraperitoneal
How it was run: (§1)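 Mice dosed i.p. with 5-MeO-DMT in saline and killed at 20, 30 or 60 min. Brain homogenized in ice-cold saline and extracted liquid-liquid; serum processed by acetonitrile precipitation. Both quantified by LC-MS/MS (brain range 4.1-3000 nM). Ratio is brain over serum concentration at the same time point.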

[2] = Ratio of drug level in brain to serum in wild-type FVB/N mouse at 10 mg/kg, ip by LC-MS/MS analysis; type: ADME, organism-based; set-up: dose 10 mg/kg, route intraperitoneal; how it was run: as §1
[3] = Bioavailability in wild-type FVB/N mouse at 20 mg/kg, ip by LC-MS/MS analysis; type: ADME, organism-based; conditions: in vivo
[4] = Volume of distribution at steady state in wild-type FVB/N mouse at 2 mg/kg, iv by LC-MS/MS analysis; type: ADME, organism-based; set-up: dose 2 mg/kg, route intravenous; conditions: in vivo, read-out: Vdss
How it was run: (§2)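 Male 8-week FVB/N wild-type or CYP2D6-humanized mice (25-30 g) given 5-MeO-DMT oxalate in saline i.v. at 5 µL/g body weight. Serum collected 0-180 min, N = 3 per time point, proteins precipitated with ice-cold acetonitrile containing internal standard, LC-MS/MS. Noncompartmental analysis of composite mean data; t1/2 = 0.693/terminal slope; Vss = CL×AUMC/AUC, CL = dose/AUC0→∞.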

[5] = Volume of distribution at steady state in CYP2D6-humanized transgenic FVB/N mouse at 10 mg/kg, iv by LC-MS/MS analysis; type: ADME, organism-based; set-up: dose 10 mg/kg, route intravenous; conditions: in vivo, read-out: Vdss; how it was run: as §2
Mus musculus [6] = assay: AUC (0 to infinity) in CYP2D6-humanized transgenic FVB/N mouse at 10 mg/kg, iv by LC-MS/MS analysis; type: ADME, organism-based, Plasma; set-up: time infinity, dose 10 mg/kg, route intravenous; conditions: in vivo
Mus musculus [7] = assay: AUC (0 to infinity) in wild-type FVB/N mouse at 2 mg/kg, iv by LC-MS/MS analysis; type: ADME, organism-based, Plasma; set-up: time infinity, dose 2 mg/kg, route intravenous; conditions: in vivo
[8] = Volume of distribution at steady state in wild-type FVB/N mouse at 10 mg/kg, iv by LC-MS/MS analysis; type: ADME, organism-based; set-up: dose 10 mg/kg, route intravenous; conditions: in vivo, read-out: Vdss; how it was run: as §2
[9] = Tmax in CYP2D6-humanized transgenic FVB/N mouse at 2 mg/kg, ip by LC-MS/MS analysis; type: ADME, organism-based; set-up: dose 2 mg/kg, route intraperitoneal; conditions: in vivo
How it was run: (§3)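 Male 8-week FVB/N wild-type or CYP2D6-humanized mice given 5-MeO-DMT oxalate in saline i.p. at 10 µL/g body weight. Serum sampled 0-180 min, N = 4 per time point, processed by acetonitrile protein precipitation with internal standard, quantified by LC-MS/MS. Tmax taken as observed from composite mean serum concentration-time data.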

[10] = Half life in CYP2D6-humanized transgenic FVB/N mouse at 2 mg/kg, iv by LC-MS/MS analysis; type: ADME, organism-based; set-up: dose 2 mg/kg, route intravenous; conditions: in vivo
[11] = Half life in CYP2D6-humanized transgenic FVB/N mouse at 10 mg/kg, iv by LC-MS/MS analysis; type: ADME, organism-based; set-up: dose 10 mg/kg, route intravenous; conditions: in vivo
Mus musculus [12] = assay: AUC (0 to infinity) in wild-type FVB/N mouse at 2 mg/kg, ip by LC-MS/MS analysis; type: ADME, organism-based, Plasma; set-up: time infinity, dose 2 mg/kg, route intraperitoneal; conditions: in vivo
Mus musculus [13] = assay: Dose normalized AUC (0 to infinity) in wild-type FVB/N mouse at 10 mg/kg, ip by LC-MS/MS analysis; type: ADME, organism-based; set-up: dose 10 mg/kg, route intraperitoneal; conditions: in vivo
Mus musculus [14] = assay: Dose normalized AUC (0 to infinity) in CYP2D6-humanized transgenic FVB/N mouse at 10 mg/kg, iv by LC-MS/MS analysis; type: ADME, organism-based; set-up: dose 10 mg/kg, route intravenous; conditions: in vivo
Mus musculus [15] = assay: Dose normalized AUC (0 to infinity) in CYP2D6-humanized transgenic FVB/N mouse at 2 mg/kg, ip by LC-MS/MS analysis; type: ADME, organism-based; set-up: dose 2 mg/kg, route intraperitoneal; conditions: in vivo
[16] = Tmax in wild-type FVB/N mouse at 10 mg/kg, ip by LC-MS/MS analysis; type: ADME, organism-based; set-up: dose 10 mg/kg, route intraperitoneal; conditions: in vivo; how it was run: as §3
Mus musculus [17] = assay: AUC (0 to infinity) in CYP2D6-humanized transgenic FVB/N mouse at 2 mg/kg, iv by LC-MS/MS analysis; type: ADME, organism-based, Plasma; set-up: time infinity, dose 2 mg/kg, route intravenous; conditions: in vivo
[18] = Clearance in wild-type FVB/N mouse at 10 mg/kg, iv by LC-MS/MS analysis; type: ADME, organism-based; set-up: dose 10 mg/kg, route intravenous; conditions: in vivo
[19] = Cmax in wild-type FVB/N mouse at 20 mg/kg, ip by LC-MS/MS analysis; type: ADME, organism-based; set-up: dose 20 mg/kg, route intraperitoneal; conditions: in vivo
[20] = Half life in wild-type FVB/N mouse at 10 mg/kg, iv by LC-MS/MS analysis; type: ADME, organism-based; set-up: dose 10 mg/kg, route intravenous; conditions: in vivo
[21] = Cmax in CYP2D6-humanized transgenic FVB/N mouse at 20 mg/kg, ip by LC-MS/MS analysis; type: ADME, organism-based; set-up: dose 20 mg/kg, route intraperitoneal; conditions: in vivo
Serum [22] = assay: Drug uptake in CYP2D6-humanized transgenic FVB/N mouse serum by LC-MS/MS analysis; type: ADME, cell-free; conditions: read-out: Drug uptake
[23] = Volume of distribution at steady state in CYP2D6-humanized transgenic FVB/N mouse at 20 mg/kg, iv by LC-MS/MS analysis; type: ADME, organism-based; set-up: dose 20 mg/kg, route intravenous; conditions: in vivo, read-out: Vdss; how it was run: as §2
[24] = Clearance in CYP2D6-humanized transgenic FVB/N mouse at 20 mg/kg, iv by LC-MS/MS analysis; type: ADME, organism-based; set-up: dose 20 mg/kg, route intravenous; conditions: in vivo
Mus musculus [25] = assay: AUC (0 to infinity) in CYP2D6-humanized transgenic FVB/N mouse at 10 mg/kg, ip by LC-MS/MS analysis; type: ADME, organism-based, Plasma; set-up: time infinity, dose 10 mg/kg, route intraperitoneal; conditions: in vivo
Mus musculus [26] = assay: AUC (0 to infinity) in CYP2D6-humanized transgenic FVB/N mouse at 2 mg/kg, ip by LC-MS/MS analysis; type: ADME, organism-based, Plasma; set-up: time infinity, dose 2 mg/kg, route intraperitoneal; conditions: in vivo
[27] = Cmax in CYP2D6-humanized transgenic FVB/N mouse at 2 mg/kg, ip by LC-MS/MS analysis; type: ADME, organism-based; set-up: dose 2 mg/kg, route intraperitoneal; conditions: in vivo
Serum [28] = assay: Drug uptake in wild-type FVB/N mouse serum by LC-MS/MS analysis; type: ADME, cell-free; conditions: read-out: Drug uptake
[29] = Cmax in wild-type FVB/N mouse at 2 mg/kg, ip by LC-MS/MS analysis; type: ADME, organism-based; set-up: dose 2 mg/kg, route intraperitoneal; conditions: in vivo
Mus musculus [30] = assay: Dose normalized AUC (0 to infinity) in wild-type FVB/N mouse at 10 mg/kg, iv by LC-MS/MS analysis; type: ADME, organism-based; set-up: dose 10 mg/kg, route intravenous; conditions: in vivo
[31] = Tmax in CYP2D6-humanized transgenic FVB/N mouse at 20 mg/kg, ip by LC-MS/MS analysis; type: ADME, organism-based; set-up: dose 20 mg/kg, route intraperitoneal; conditions: in vivo; how it was run: as §3
Mus musculus [32] = assay: AUC (0 to infinity) in wild-type FVB/N mouse at 10 mg/kg, iv by LC-MS/MS analysis; type: ADME, organism-based, Plasma; set-up: dose 10 mg/kg, route intravenous, time infinity; conditions: in vivo
Mus musculus [33] = assay: AUC (0 to infinity) in CYP2D6-humanized transgenic FVB/N mouse at 20 mg/kg, ip by LC-MS/MS analysis; type: ADME, organism-based, Plasma; set-up: time infinity, dose 20 mg/kg, route intraperitoneal; conditions: in vivo
Mus musculus [34] = assay: Dose normalized AUC (0 to infinity) in wild-type FVB/N mouse at 2 mg/kg, ip by LC-MS/MS analysis; type: ADME, organism-based; set-up: dose 2 mg/kg, route intraperitoneal; conditions: in vivo
[35] = Tmax in wild-type FVB/N mouse at 2 mg/kg, ip by LC-MS/MS analysis; type: ADME, organism-based; set-up: dose 2 mg/kg, route intraperitoneal; conditions: in vivo; how it was run: as §3
[36] = Volume of distribution at steady state in CYP2D6-humanized transgenic FVB/N mouse at 2 mg/kg, iv by LC-MS/MS analysis; type: ADME, organism-based; set-up: dose 2 mg/kg, route intravenous; conditions: in vivo, read-out: Vdss; how it was run: as §2

COc1ccc2[nH]cc(CCN(C)C)c2c1.O=C(O)C(=O)O showed a Kp [1] of 2.7, a Kp [2] of 1.8 and a bioavailability [3] of 71%. It also gave a Vd [4] of 2.27 L/kg, a Vd [5] of 1.68 L/kg and an AUC (Mus musculus [6]) of 369 µmol·min/L. For the same molecule, the AUC (Mus musculus [7]) was 47.6 µmol·min/L, the Vd [8] was 2.08 L/kg and the Tmax [9] was 3 min. For the same molecule, the half-life [10] was 8.4 min, the half-life [11] was 12 min and the AUC (Mus musculus [12]) was 24.9 µmol·min/L. It also gave an AUC/dose (Mus musculus [13]) of 5.03 kg·min/L, an AUC/dose (Mus musculus [14]) of 8.1 kg·min/L and an AUC/dose (Mus musculus [15]) of 2.28 kg·min/L. For the same molecule, the Tmax [16] was 5 min, the AUC (Mus musculus [17]) was 49.1 µmol·min/L and the clearance [18] was 94 mL/min/kg. For the same molecule, the Cmax [19] was 15800 nM, the half-life [20] was 12 min and the Cmax [21] was 18300 nM. For the same molecule, the concentration (Serum [22]) was 4.1 nM, the Vd [23] was 2.18 L/kg and the clearance [24] was 110 mL/min/kg. The AUC (Mus musculus [25]) was 225 µmol·min/L, the AUC (Mus musculus [26]) was 20.9 µmol·min/L and the Cmax [27] was 1010 nM. For the same molecule, the concentration (Serum [28]) was 4.1 nM, the Cmax [29] was 1310 nM and the AUC/dose (Mus musculus [30]) was 10.6 kg·min/L. The Tmax [31] was 5 min, the AUC (Mus musculus [32]) was 487 µmol·min/L and the AUC (Mus musculus [33]) was 569 µmol·min/L. The AUC/dose (Mus musculus [34]) was 2.71 kg·min/L, the Tmax [35] was 3 min and the Vd [36] was 2.55 L/kg.
